Results as given in ChEMBL document CHEMBL3822384, “2-(3-Methoxyphenyl)quinazoline Derivatives: A New Class of Direct Constitutive Androstane Receptor (CAR) Agonists” (J Med Chem, 2016).
The source made the active and inactive calls. No cut-off for these calls is given here.

Key:
HepG2 = test: Cytotoxicity against human HepG2 cells assessed as cell viability after 24 hrs by MTS assay; assay type: cell-based; conditions: hepg2, 24 h
Cytochrome P450 3A4 = Cytochrome P450 3A4 (Homo sapiens, UniProt P08684); test: Inhibition of recombinant human CYP3A4 by P450-Glo luminescence assay; assay type: ADME
Cytochrome P450 3A4, sequence (P08684 whole entry): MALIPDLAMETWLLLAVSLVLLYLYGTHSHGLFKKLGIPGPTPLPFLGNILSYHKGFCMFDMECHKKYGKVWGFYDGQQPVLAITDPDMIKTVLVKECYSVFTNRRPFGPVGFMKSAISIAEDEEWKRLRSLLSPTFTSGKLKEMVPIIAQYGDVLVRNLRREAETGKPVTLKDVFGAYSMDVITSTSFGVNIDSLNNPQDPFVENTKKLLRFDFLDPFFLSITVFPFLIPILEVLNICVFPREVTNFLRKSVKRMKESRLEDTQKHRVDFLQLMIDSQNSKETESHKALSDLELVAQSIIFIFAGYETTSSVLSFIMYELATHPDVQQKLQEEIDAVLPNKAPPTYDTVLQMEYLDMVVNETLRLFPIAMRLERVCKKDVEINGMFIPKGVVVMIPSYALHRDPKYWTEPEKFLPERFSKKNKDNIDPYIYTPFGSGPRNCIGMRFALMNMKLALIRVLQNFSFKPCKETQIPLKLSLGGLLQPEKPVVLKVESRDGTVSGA

[1] = biological target: Nuclear receptor subfamily 1 group I member 3 (Homo sapiens, UniProt Q14994); test: (§1) Agonist activity at human CAR3 expressed in African green monkey COS-1 cells cotransfected with RXRalpha after 24 hrs by CYP2B6-luciferase reporter gene assay; assay type: cell-based; conditions: for EC50: cos-1; for Activity: human, cos-1, 24 h
Summary of the method: (§2)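 COS-1 cells co-transfected with CYP2B6-luc, low-constitutive-activity CAR3 variant, RXRα (100 ng/well) and pRL-TK; after 24 h stabilization, compound or DMSO (0.1%, v/v) for 24 h. Firefly luciferase normalized to Renilla; fold change relative to vehicle (set to 1), means of three independent experiments.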

CAR3 (NR1I3) = CAR3 (NR1I3) (Homo sapiens, UniProt Q14994, WILDTYPEORMUTANTINASSAY1587668); test: as §1; assay type: cell-based; conditions: human, COS-1 cells expressing human CAR3 and RXRalpha; read-out: Imax; summary of the method: as §2
[2] = biological target: T1, Vitamin D3 receptor (Homo sapiens) (UniProt P11473); test: Agonist activity at VDR in human primary hepatocytes assessed as upregulation of CYP3A5 mRNA expression at 10 uM after 24 hrs by qRT-PCR method; assay type: cell-based; conditions: Hepatocyte
T1 sequence (whole entry): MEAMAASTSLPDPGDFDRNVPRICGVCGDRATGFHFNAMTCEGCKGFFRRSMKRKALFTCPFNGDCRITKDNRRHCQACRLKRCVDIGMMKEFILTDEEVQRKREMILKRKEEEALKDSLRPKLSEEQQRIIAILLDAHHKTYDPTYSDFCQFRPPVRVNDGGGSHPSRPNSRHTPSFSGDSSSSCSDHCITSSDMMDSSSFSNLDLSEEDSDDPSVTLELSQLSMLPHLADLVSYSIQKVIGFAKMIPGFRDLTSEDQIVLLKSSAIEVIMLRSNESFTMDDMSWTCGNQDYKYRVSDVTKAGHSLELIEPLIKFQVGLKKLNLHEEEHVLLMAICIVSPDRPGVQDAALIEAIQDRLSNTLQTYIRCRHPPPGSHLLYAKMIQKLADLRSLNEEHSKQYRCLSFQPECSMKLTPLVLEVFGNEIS

[3] = biological target: T2, Nuclear receptor subfamily 1 group I member 3 (Homo sapiens, UniProt Q14994); test: Agonist activity at human GAL4-fused CAR LBD (108 to 348 residues) expressed in human HepG2 cells assessed as receptor binding to SRC1-VP16 fusion protein at 5 to 20 uM after 24 hrs by luciferase reporter gene assay; assay type: cell-based; conditions: hepg2, 24 h
T2 sequence (Q14994 whole entry): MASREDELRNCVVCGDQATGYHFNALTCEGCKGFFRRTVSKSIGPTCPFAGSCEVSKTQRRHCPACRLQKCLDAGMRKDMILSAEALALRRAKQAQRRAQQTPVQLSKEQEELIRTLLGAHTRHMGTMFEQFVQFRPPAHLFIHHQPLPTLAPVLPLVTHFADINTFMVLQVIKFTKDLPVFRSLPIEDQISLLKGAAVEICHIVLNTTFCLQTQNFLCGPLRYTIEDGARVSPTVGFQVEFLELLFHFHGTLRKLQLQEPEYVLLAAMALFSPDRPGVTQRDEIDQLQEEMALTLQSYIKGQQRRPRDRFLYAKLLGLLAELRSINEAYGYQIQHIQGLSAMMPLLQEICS

[4] = biological target: T2, Nuclear receptor subfamily 1 group I member 3; test: Agonist activity at CAR expressed in human HepG2 cells after 24 hrs by CYP3A4-luciferase reporter gene assay; assay type: cell-based; conditions: hepg2, 24 h
Summary of the method: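 HepG2 cells co-transfected with CYP3A4-luc, wild-type CAR vector and pRL-TK; 24 h stabilization, then compound or DMSO (0.1%, v/v) for 24 h, with parallel androstenol (5 µM) treatment to suppress basal activity. Dual firefly/Renilla luciferase read; fold induction over vehicle (set to 1), means of three independent experiments.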

Vitamin D3 receptor = biological target: T3, Vitamin D3 receptor (Homo sapiens, UniProt P11473); test: Agonist activity at VDR expressed in human HuH7 cells after 24 hrs by pDR3-luciferase reporter gene assay; assay type: cell-based, Huh-7
T3 sequence (P11473 whole entry): T1 sequence (whole entry)

[5] = biological target: T2, Nuclear receptor subfamily 1 group I member 3; test: Agonist activity at CAR LBD (108 to 348 residues) expressed in human HepG2 cells assessed as receptor binding to PGC1alpha by lanthascreenTR-FRET coactivator assay
[6] = biological target: T1, Vitamin D3 receptor (Homo sapiens); test: Agonist activity at VDR in human primary hepatocytes assessed as upregulation of MDR/ABCB1 mRNA expression at 10 uM after 24 hrs by qRT-PCR method; assay type: cell-based; conditions: Hepatocyte
Cytochrome P450 1A2 = biological target: T4, Cytochrome P450 1A2 (Homo sapiens, UniProt P05177); test: Inhibition of recombinant human CYP1A2 by P450-Glo luminescence assay; assay type: ADME
T4 sequence (P05177 whole entry): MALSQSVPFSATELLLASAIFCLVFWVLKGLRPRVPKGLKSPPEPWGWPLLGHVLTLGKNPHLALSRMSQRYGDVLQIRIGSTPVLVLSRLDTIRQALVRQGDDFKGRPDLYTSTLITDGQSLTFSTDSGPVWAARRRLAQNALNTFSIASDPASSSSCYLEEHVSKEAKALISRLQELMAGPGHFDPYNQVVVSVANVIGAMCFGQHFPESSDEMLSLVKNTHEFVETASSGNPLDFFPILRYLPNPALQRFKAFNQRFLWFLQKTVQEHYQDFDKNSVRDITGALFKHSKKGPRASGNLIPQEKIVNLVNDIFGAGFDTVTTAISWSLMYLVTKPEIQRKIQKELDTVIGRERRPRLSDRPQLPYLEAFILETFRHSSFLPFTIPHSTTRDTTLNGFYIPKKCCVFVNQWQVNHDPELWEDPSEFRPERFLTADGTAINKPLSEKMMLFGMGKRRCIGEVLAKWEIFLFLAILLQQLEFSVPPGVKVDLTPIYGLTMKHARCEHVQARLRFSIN

[7] = biological target: T5, Nuclear receptor subfamily 1 group I member 2 (Homo sapiens, UniProt O75469); test: Agonist activity at PXR in human primary hepatocytes assessed as upregulation of UGT1A1 mRNA expression at 10 uM after 24 hrs by qRT-PCR method; assay type: cell-based, Hepatocyte
T5 sequence (O75469 whole entry): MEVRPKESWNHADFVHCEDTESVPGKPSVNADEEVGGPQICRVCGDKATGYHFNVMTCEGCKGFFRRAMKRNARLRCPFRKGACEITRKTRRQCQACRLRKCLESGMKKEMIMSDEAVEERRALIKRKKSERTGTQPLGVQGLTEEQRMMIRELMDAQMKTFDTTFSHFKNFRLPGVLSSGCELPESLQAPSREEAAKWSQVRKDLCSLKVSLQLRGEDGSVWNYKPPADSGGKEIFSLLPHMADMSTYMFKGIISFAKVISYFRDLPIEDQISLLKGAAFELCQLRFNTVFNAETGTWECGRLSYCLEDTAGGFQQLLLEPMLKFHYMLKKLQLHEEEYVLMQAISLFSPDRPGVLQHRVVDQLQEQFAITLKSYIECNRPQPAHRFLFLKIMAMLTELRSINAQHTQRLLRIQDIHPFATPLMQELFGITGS

[8] = biological target: T1, Vitamin D3 receptor (Homo sapiens); test: Agonist activity at VDR in human primary hepatocytes assessed as upregulation of CYP2C9 mRNA expression at 10 uM after 24 hrs by qRT-PCR method; assay type: cell-based; conditions: Hepatocyte

IC50 (Cytochrome P450 3A4)	EC50 [1]	Activity [1]	Emax at 24 h (CAR3 (NR1I3))	Activity [2]	Activity [3]	Activity [4]	EC50 (Vitamin D3 receptor)	EC50 [5]	Activity [6]	IC50 (Cytochrome P450 1A2)	Activity [7]	Activity [8]	IC50 (Cytochrome P450 3A4; read-out: IC50)	Compound	Activity (HepG2)
Not Active	6120 nM	Dose-dependent effect	333%	Active	Active	Dose-dependent effect	510 nM	690 nM	Active	750 nM	Active	Active	–	COc1cccc(-c2nc3ccccc3c(=S)[nH]2)c1	Non-toxic
–	4910 nM	Dose-dependent effect	462%	Active	Active	Dose-dependent effect	1950 nM	2070 nM	Active	180 nM	Active	Active	12900 nM	COc1cccc(-c2nc(OC)c3ccccc3n2)c1	Non-toxic
–	4040 nM	Dose-dependent effect	158%	Active	Active	Dose-dependent effect	> 3000 nM	5120 nM	Active	420 nM	Active	Active	22900 nM	COc1cccc(-c2nc(SC)c3ccccc3n2)c1	Non-toxic
